Among the data in ChEMBL document CHEMBL1143328, “Determination of 1-aryl-4-propylpiperazine pKa values: the substituent on aryl modulates basicity” (Bioorg Med Chem, 2009) are pKa values, retold here.

A short description of the data set: Dissociation constant, pKa by potentiometric titration method. The format is physicochemical. A digest of the protocol: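 Each compound dissolved in ionic-strength-adjusted water (0.15 M), titrated with 0.5 M KOH up to pH 11. Steps capped at 0.2 pH units; each point recorded once drift fell below 0.002 pH/min. Electrode checked in pH 7.00 buffer and calibrated by blank titration daily.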
Consider `CCCN1CCN(c2cccc(C#N)c2)CC1`, for which the pKa (in general, the pH at which an ionisable group is half protonated) was determined as 7.67. As for `CCCN1CCN(c2ccc([N+](=O)[O-])cc2)CC1`, the figure is 7.59. With `CCCN1CCN(c2ccc(C(N)=O)cc2)CC1` the figure was 7.84; with `CCCN1CCN(c2cccc(OC)c2)CC1`, 7.86; with `CCCN1CCN(c2ccc(O)cc2)CC1`, 7.92. As for `CCCN1CCN(c2ccccc2Cl)CC1`, the figure is 8.07; as for `CCCN1CCN(c2ccc(Cl)cc2)CC1`, 7.83.

For `CCCN1CCN(c2cccc(C)c2)CC1`, the pKa is 7.83.

In turn, `CCCN1CCN(c2ccccc2[N+](=O)[O-])CC1` gave a pKa of 7.94. As for `CCCN1CCN(c2cccc(Cl)c2)CC1`, the pKa worked out at 7.83. As for `CCCN1CCN(c2ccccc2C(F)(F)F)CC1`, the figure is 8.8.

For `CCCN1CCN(c2ccccc2C)CC1`, the pKa worked out at 8.39. As to `CCCN1CCN(c2ccc(OC)cc2)CC1`, the pKa turned out to be 7.88.

In turn, `CCCN1CCN(c2ccccc2C(N)=O)CC1` displayed a pKa of 8.14. As for `CCCN1CCN(c2cccc(C(N)=O)c2)CC1`, the figure is 7.76. As for `CCCN1CCN(c2ccc(C)cc2)CC1`, the figure is 7.92; as for `CCCN1CCN(c2ccccc2C#N)CC1`, 7.92. As for `CCCN1CCN(c2cccc([N+](=O)[O-])c2)CC1`, the figure is 7.7; as for `CCCN1CCN(c2ccccc2OC)CC1`, 8.29; as for `CCCN1CCN(c2ccccc2)CC1`, 7.96. Take `CCCN1CCN(c2ccc(C(F)(F)F)cc2)CC1`: the pKa was 7.84. As for `CCCN1CCN(c2cccc(O)c2)CC1`, the figure is 7.82. With `CCCN1CCN(c2cccc(C(F)(F)F)c2)CC1` the figure was 7.81. Regarding `CCCN1CCN(c2ccccc2O)CC1`, the pKa amounted to 8.05.

The compound `CCCN1CCN(c2ccc(C#N)cc2)CC1` displayed a pKa of 7.78.
